Laboratory results reported in article PMC8721161 (International Journal of Nanomedicine, 2021).

Tests used:
[1] = In vivo pharmacokinetic study, single oral dose, EPL in rabbit plasma by HPLC; set-up: species or system rabbits (Oryctolagus cuniculus)
Method in brief: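 Non-pregnant adult rabbits (2.5±0.1 kg) in three groups of six got a single oral dose of free compound, complex or nanoparticles. Jugular blood went into EDTA at set times, was spun 12,000 rpm 30 min, and plasma stored −70 °C. Perchloric acid precipitation preceded C18 HPLC (acetonitrile:KH2PO4 60:40, pH 4.0; 388 nm; plasma calibration 0.02–10 μg/mL). Non-compartmental log-linear trapezoidal analysis gave parameters; mean±SD.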

α-glucosidase enzyme = assay: Alpha-glucosidase enzyme inhibition activity; type: biochemical; settings: concentration not given
Method in brief: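 Enzyme was 0.02 U/μL α-glucosidase in 0.2 M sodium phosphate buffer, pH 6.8. Enzyme and buffer were preincubated 20 min with test compound in DMSO at 1000, 500, 250, 125 or 62.5 μg/mL. 0.02 M PNPG substrate was added for a further 30 min. The reaction was stopped with 0.2 M Na2CO3. Released p-nitrophenol was read at 405 nm and % inhibition calculated by formula.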

[2] = In vitro dissolution / drug release study; type: physicochemical; settings: 0.1 M phosphate buffer pH 6.8, 37±0.5 °C, dialysis bag, up to 12 h
Method in brief: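 Free test compound, its cyclodextrin complex and the complex-loaded chitosan nanoparticles were placed in dialysis bags presoaked overnight. Medium was 100 mL of 0.1 M phosphate buffer, pH 6.8, at 37±0.5 °C. Samples were 0.45 µm filtered and assayed by UV at 388 nm.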

## CC(/C=C1\SC(=S)N(CC(=O)O)C1=O)=C\c1ccccc1 [EPL, Epalrestat]
[1]; plasma, po
  Cmax: 4750 ± 3640 ng/mL
[1]; plasma, po, AUC0-α, single oral dose, mean±SD
  AUC: 192 ± 165 µg·h/mL
[1]; single oral dose, mean±SD
  AUC0-α: 191.5 ± 164.63 µg·h/mL
  MRT: 47.22±3.88 H
  T1/2 (elimination half-life): 4 H
α-glucosidase enzyme
  potency against α-glucosidase enzyme inhibition: greater than 70%
[2]
  cumulative drug release (%): 20–25%
